From ChEMBL document CHEMBL1122688, “Antimycotic azoles. 7. Synthesis and antifungal properties of a series of novel triazol-3-ones” (1984)

Tests used:
[1] = tested on: Microsporum canis; assay: In vitro antifungal activity against Microsporum canis; format: functional
Outline: (§1)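 Fungal growth-inhibition screen (Godefroi method) against dermatophytes, yeasts, moulds and other fungi. The value is the lowest concentration (µg/mL) giving total inhibition of growth, tested up to 100 µg/mL.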

[2] = In vivo activity against microsporosis guinea pig, measured as the ratio of animals cured/animals infected (C/I) at dose 2.5 mg/kg; C/I = 0/2; format: functional
[3] = tested on: Trichophyton rubrum; assay: In vitro antifungal activity against Trichophyton rubrum; format: functional; outline: as §1
[4] = tested on: Candida albicans; assay: In vitro antifungal activity against Candida albicans; format: functional; outline: as §1
[5] = tested on: Saprolegnia; assay: In vitro antifungal activity against Saprolegnia sp; format: functional; outline: as §1
[6] = tested on: Cryptococcus neoformans; assay: In vitro antifungal activity against Cryptococcus neoformans; format: functional; outline: as §1
[7] = tested on: Sporothrix schenckii; assay: In vitro antifungal activity against Sporothrix schenck ii; format: functional; outline: as §1
[8] = tested on: Aspergillus fumigatus; assay: In vitro antifungal activity against Aspergillus fumigatus; format: functional; outline: as §1
[9] = tested on: Phialophora verrucosa; assay: In vitro antifungal activity against Phialophora verrucosa; format: functional; outline: as §1
[10] = tested on: Trichophyton benhamiae; assay: In vitro antifungal activity against Trichophyton mentagrophytes; format: functional, Arthroderma benhamiae; outline: as §1
[11] = In vitro antifungal activity against Mucor sp; format: functional; outline: as §1
[12] = tested on: Candida tropicalis; assay: In vitro antifungal activity against Candida tropicalis; format: functional; outline: as §1
[13] = In vivo activity against vaginal candidoses in rats, measured as the ratio of animals cured/animals infected (C/I) at dose 2.5 mg/kg; C/I = 1/2; format: functional
[14] = In vivo activity against microsporosis guinea pig, measured as the ratio of animals cured/animals infected (C/I) at dose 10 mg/kg; C/I = 0/2; format: functional
[15] = In vivo activity against vaginal candidoses in rats, measured as the ratio of animals cured/animals infected (C/I) at dose 2.5 mg/kg; C/I = 0/2; format: functional
[16] = In vivo activity against microsporosis guinea pig, measured as the ratio of animals cured/animals infected (C/I) at dose 10 mg/kg; C/I = 2/2; format: functional
[17] = In vivo activity against microsporosis guinea pig, measured as the ratio of animals cured/animals infected (C/I) at dose 10 mg/kg; C/I = 1/2; format: functional
[18] = In vivo activity against vaginal candidoses in rats, measured as the ratio of animals cured/animals infected (C/I) at dose 2.5 mg/kg; C/I = 4/6; format: functional
[19] = In vivo activity against vaginal candidoses in rats, measured as the ratio of animals cured/animals infected (C/I) at dose 1.25 mg/kg; C/I = 0/2; format: functional

Compound | Inhibition [1] | C/I ratio [2] | Inhibition [3] | Inhibition [4] | Inhibition [5] | Inhibition [6] | Inhibition [7] | Inhibition [8] | Inhibition [9] | Inhibition [10] | Inhibition [11] | Inhibition [12] | C/I ratio [13] | C/I ratio [14] | C/I ratio [15] | C/I ratio [16] | C/I ratio [17] | C/I ratio [18] | C/I ratio [19]
CCc1nnc(O)n1-c1ccc(N2CCN(c3ccc(OC[C@@H]4COC(Cn5ccnc5)(c5ccc(Cl)cc5Cl)O4)cc3)CC2)cc1 (some centres undefined) | >100 µg/mL | 0 | >100 µg/mL | 100 µg/mL | >100 µg/mL | >100 µg/mL | >100 µg/mL | >100 µg/mL | >100 µg/mL | >100 µg/mL | >100 µg/mL | 100 µg/mL | – | – | – | – | – | – | –
CC(C)Cn1ncn(-c2ccc(N3CCN(c4ccc(OC[C@@H]5COC(Cn6ccnc6)(c6ccc(Cl)cc6Cl)O5)cc4)CC3)cc2)c1=O (some centres undefined) | >100 µg/mL | – | >100 µg/mL | 100 µg/mL | >100 µg/mL | >100 µg/mL | >100 µg/mL | >100 µg/mL | >100 µg/mL | 100 µg/mL | > 100 µg/mL | >100 µg/mL | 1 | 0 | – | – | – | – | –
Cc1nnc(O)n1-c1ccc(N2CCN(c3ccc(OC[C@@H]4COC(Cn5cncn5)(c5ccc(Cl)cc5Cl)O4)cc3)CC2)cc1 (some centres undefined) | >100 µg/mL | – | 100 µg/mL | >100 µg/mL | >100 µg/mL | 100 µg/mL | >100 µg/mL | >100 µg/mL | 100 µg/mL | 10 µg/mL | >100 µg/mL | 1 µg/mL | – | 0 | – | – | – | – | –
CCCn1nc(C)n(-c2ccc(N3CCN(c4ccc(OC[C@@H]5COC(Cn6ccnc6)(c6ccc(Cl)cc6Cl)O5)cc4)CC3)cc2)c1=O (some centres undefined) | >100 µg/mL | – | >100 µg/mL | 100 µg/mL | >100 µg/mL | >100 µg/mL | >100 µg/mL | >100 µg/mL | >100 µg/mL | >100 µg/mL | >100 µg/mL | 100 µg/mL | – | – | 0 | – | – | – | –
Cc1nn(C(C)C)c(=O)n1-c1ccc(N2CCN(c3ccc(OC[C@@H]4COC(Cn5cncn5)(c5ccc(Cl)cc5Cl)O4)cc3)CC2)cc1 (some centres undefined) | >100 µg/mL | – | >100 µg/mL | >100 µg/mL | >100 µg/mL | >100 µg/mL | >100 µg/mL | >100 µg/mL | >100 µg/mL | 100 µg/mL | >100 µg/mL | 10 µg/mL | 1 | 0 | – | – | – | – | –
O=c1n(-c2ccc(N3CCN(c4ccc(OC[C@@H]5COC(Cn6cncn6)(c6ccc(Cl)cc6Cl)O5)cc4)CC3)cc2)cnn1C1CCCC1 (some centres undefined) | >100 µg/mL | 0 | >100 µg/mL | >100 µg/mL | >100 µg/mL | >100 µg/mL | >100 µg/mL | >100 µg/mL | >100 µg/mL | 100 µg/mL | >100 µg/mL | >100 µg/mL | 1 | – | – | 2 | – | – | –
CCn1nc(C)n(-c2ccc(N3CCN(c4ccc(OC[C@@H]5COC(Cn6ccnc6)(c6ccc(Cl)cc6Cl)O5)cc4)CC3)cc2)c1=O (some centres undefined) | >100 µg/mL | 0 | >100 µg/mL | >100 µg/mL | >100 µg/mL | >100 µg/mL | >100 µg/mL | >100 µg/mL | >100 µg/mL | 100 µg/mL | >100 µg/mL | 100 µg/mL | – | – | 0 | – | – | – | –
Oc1nncn1-c1ccc(N2CCN(c3ccc(OC[C@@H]4COC(Cn5cncn5)(c5ccc(Cl)cc5Cl)O4)cc3)CC2)cc1 (some centres undefined) | >100 µg/mL | – | >100 µg/mL | >100 µg/mL | >100 µg/mL | >100 µg/mL | >100 µg/mL | >100 µg/mL | >100 µg/mL | >100 µg/mL | >100 µg/mL | >100 µg/mL | – | 0 | – | – | – | – | –
CCC(C)n1ncn(-c2ccc(N3CCN(c4ccc(OC[C@@H]5COC(Cn6ccnc6)(c6ccc(Cl)cc6Cl)O5)cc4)CC3)cc2)c1=O (some centres undefined) | >100 µg/mL | – | 1 µg/mL | >100 µg/mL | >100 µg/mL | 10 µg/mL | >100 µg/mL | 100 µg/mL | 100 µg/mL | 1 µg/mL | >100 µg/mL | 1 µg/mL | – | – | – | – | 1 | – | –
Cc1nnc(O)n1-c1ccc(N2CCN(c3ccc(OC[C@@H]4COC(Cn5ccnc5)(c5ccc(Cl)cc5Cl)O4)cc3)CC2)cc1 (some centres undefined) | >100 µg/mL | – | 10 µg/mL | 100 µg/mL | >100 µg/mL | 100 µg/mL | >100 µg/mL | >100 µg/mL | >100 µg/mL | 10 µg/mL | >100 µg/mL | 10 µg/mL | – | 0 | – | – | – | – | –
Oc1nncn1-c1ccc(N2CCN(c3ccc(OC[C@@H]4COC(Cn5ccnc5)(c5ccc(Cl)cc5Cl)O4)cc3)CC2)cc1 (some centres undefined) | >100 µg/mL | – | >100 µg/mL | >100 µg/mL | >100 µg/mL | >100 µg/mL | >100 µg/mL | >100 µg/mL | >100 µg/mL | 100 µg/mL | >100 µg/mL | 100 µg/mL | – | – | 0 | – | – | – | –
CCn1ncn(-c2ccc(N3CCN(c4ccc(OC[C@@H]5COC(Cn6ccnc6)(c6ccc(Cl)cc6Cl)O5)cc4)CC3)cc2)c1=O (some centres undefined) | >100 µg/mL | – | 10 µg/mL | 100 µg/mL | >100 µg/mL | >100 µg/mL | >100 µg/mL | >100 µg/mL | >100 µg/mL | 100 µg/mL | >100 µg/mL | 100 µg/mL | – | – | 0 | – | – | – | –
CC(C)CCn1ncn(-c2ccc(N3CCN(c4ccc(OC[C@@H]5COC(Cn6cncn6)(c6ccc(Cl)cc6Cl)O5)cc4)CC3)cc2)c1=O (some centres undefined) | >100 µg/mL | – | >100 µg/mL | 100 µg/mL | >100 µg/mL | >100 µg/mL | >100 µg/mL | >100 µg/mL | >100 µg/mL | 100 µg/mL | >100 µg/mL | >100 µg/mL | – | – | 0 | – | 1 | – | –
O=c1n(-c2ccc(N3CCN(c4ccc(OC[C@@H]5COC(Cn6cncn6)(c6ccc(Cl)cc6Cl)O5)cc4)CC3)cc2)cnn1CC1CC1 (some centres undefined) | >100 µg/mL | 0 | 10 µg/mL | 100 µg/mL | >100 µg/mL | >100 µg/mL | >100 µg/mL | >100 µg/mL | 100 µg/mL | 10 µg/mL | >100 µg/mL | >100 µg/mL | 1 | – | – | 1 | – | – | –
CCCCn1ncn(-c2ccc(N3CCN(c4ccc(OC[C@@H]5COC(Cn6ccnc6)(c6ccc(Cl)cc6Cl)O5)cc4)CC3)cc2)c1=O (some centres undefined) | >100 µg/mL | – | 10 µg/mL | 100 µg/mL | >100 µg/mL | >100 µg/mL | >100 µg/mL | >100 µg/mL | >100 µg/mL | 100 µg/mL | >100 µg/mL | 100 µg/mL | – | – | – | – | – | 4 | 0
